# KCNQ1 inh: inhibitors of human KCNQ1 potassium channel | B-score at 10 µM | 1.3% of 310,000 active | CHO-K1 KCNQ1, FluxOR thallium flux fluorescence; active compounds read high | P51787;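 active = compounds whose thallium flux B-score, printed positive for inhibition, exceeds three library SD while starting fluorescence stays within three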;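 also: channel opened by potassium depolarization with thallium stimulus after 20 min compound exposure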
# Target sequence (P51787 whole entry, looked up): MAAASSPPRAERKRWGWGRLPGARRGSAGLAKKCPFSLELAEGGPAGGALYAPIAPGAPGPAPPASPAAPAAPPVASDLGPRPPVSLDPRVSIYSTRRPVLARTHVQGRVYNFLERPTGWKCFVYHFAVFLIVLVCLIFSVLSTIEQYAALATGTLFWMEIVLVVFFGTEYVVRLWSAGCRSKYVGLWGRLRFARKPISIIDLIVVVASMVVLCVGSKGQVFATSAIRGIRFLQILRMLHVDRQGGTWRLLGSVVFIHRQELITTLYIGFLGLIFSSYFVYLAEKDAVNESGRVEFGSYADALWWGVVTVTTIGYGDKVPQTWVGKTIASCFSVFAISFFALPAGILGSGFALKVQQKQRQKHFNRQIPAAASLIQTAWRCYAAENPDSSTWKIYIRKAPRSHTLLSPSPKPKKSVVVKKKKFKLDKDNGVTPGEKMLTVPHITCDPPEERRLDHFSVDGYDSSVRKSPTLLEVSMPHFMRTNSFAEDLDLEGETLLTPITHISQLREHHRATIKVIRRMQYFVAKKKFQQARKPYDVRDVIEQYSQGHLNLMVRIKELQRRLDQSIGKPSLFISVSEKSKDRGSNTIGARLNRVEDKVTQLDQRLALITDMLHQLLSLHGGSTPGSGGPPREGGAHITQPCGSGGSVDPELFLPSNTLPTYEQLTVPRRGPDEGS
# KCNK3 block: human KCNK3 channel inhibition, primary screen | O14649 | CHO-KCNK3 thallium flux, FluxOR fluorescence; active compounds read low | 0.84% of 340,000 active | B-score at 10 µM;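 active = B-score under library mean minus 4 SD, starting fluorescence ratio at most library mean plus 5 SD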;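 also: more negative B-score means stronger inhibition of thallium flux through KCNK3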
# KCNQ1 act: potentiates or activates the human KCNQ1 potassium channel; CHO-K1 KCNQ1, thallium flux FluxOR fluorescence; active compounds read high; P51787; B-score at 10 µM; 0.35% of 310,000 active;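 active = fluorescence ratio B-score, a plate-corrected score, at least three library SD, with initial intensity B-score within 5 SD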
#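 Assay system: stable KCNQ1 CHO-K1 line; medium: assay buffer, equal DMSO in all wells; timing: 90 min dye loading and 20 min compound exposure, both at room temperature; technique: kinetic FluxOR thallium fluorescence, 10-s 1-Hz baseline, 110-s post-stimulus read; read-out basis: B score of baseline-normalized fluorescence ratio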
# KCNK9 block: blocks the human KCNK9 two-pore domain potassium channel. 1.2% of 310,000 active. B-score at 10 µM. Q9NPC2. HEK293 KCNK9, FluxOR thallium flux fluorescence; active compounds read low;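 active = ratio B-score over 3 SD below the library mean, with starting fluorescence within 5 SD of its mean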;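 also: negative B-score means less thallium flux so channel inhibition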
# Kir21 inh: inhibitors of mouse Kir2.1 inward-rectifier potassium channel | P35561 | HEK293-Kir2.1, FluxOR thallium flux fluorescence; active compounds read low | B-score at 10 µM | 0.85% of 310,000 active;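 active = fluorescence ratio B-score at or below minus 3 SD of library scores, with starting-brightness B-score within 2 SD, cut at about -4.2 in these data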;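 also: channel flux triggered by added potassium and thallium sulfate stimulus; B-score of peak minus minimum fluorescence over baseline after thallium stimulus; more negative B-score means stronger Kir2.1 block with less thallium influx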
# hERG rescue: shields human hERG channel from block by proarrhythmic agents | Q12809 | activation (rescue from dofetilide block), less the hit threshold, % at 10 µM | 0.51% of 310,000 active | CHO-hERG, FluxOR thallium flux, dofetilide IC70 present;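 active = activation above the mean of controls blocked by dofetilide plus 5 SD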;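 also: thallium influx through hERG after potassium depolarization seen as dye fluorescence rise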
# KCNQ1 block val: reconfirmed blocker of the human KCNQ1 potassium channel | shares compounds with KCNQ1 inh | KCNQ1 cell line, FluxOR thallium flux fluorescence | 93% of 1,600 active | inhibition, % at 10 µM | AID 588353;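 active = primary screen active, with duplicate mean exceeding buffer control mean plus 3 SD of buffer wells, cut at about 28% in these data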;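 also: 0% = buffer control ratio and 100% = XE991 inhibitor control ratio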
# CHO Tl flux: counter-screen for KCNQ1 inhibitors: effect in parental CHO cells; AID 588366; 21% of 1,600 active; parental CHO-K1, FluxOR thallium flux fluorescence ratio; active compounds read low; zero means no signal rise above baseline; shares compounds with KCNQ1 inh; fluorescence ratio (Tl flux) at 10 µM;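 active = mean of duplicate thallium-flux fluorescence ratios in parental host cells more than 5 SD below the buffer control mean, cut at about 0.38 in these data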;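 also: ratio is peak minus minimum fluorescence divided by baseline fluorescence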
# KCNQ1 ephys val: confirmation of human KCNQ1 potassium channel inhibitors by electrophysiology. KCNQ1-CHO cells, automated patch clamp current. calls only at 10 µM. shares compounds with KCNQ1 inh. 20% of 490 active;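 active = KCNQ1 current drop exceeding 3 SD of negative control wells, seen in both duplicate runs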;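 also: steady state current during a 2 s step from -80 to +40 mV; negative values mean current inhibition and positive values mean potentiation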
# KCNQ2 inh: KCNQ1 inhibitor that also blocks rat KCNQ2 channel. shares compounds with KCNQ1 inh. KCNQ2 cells, FluxOR thallium flux fluorescence. inhibition, % at 10 µM. 71% of 1,600 active. AID 651746;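 active = mean percent inhibition of the KCNQ2 thallium signal more than 5 SD above the buffer-only control wells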;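 also: KCNQ2 expressed in CHO cells; 0% = buffer control wells and 100% = XE-991 inhibitor control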
# KCNQ1 KCNE1 spec: selectivity of KCNQ1 inhibitors: inhibition of human KCNQ1/KCNE1 channel. shares compounds with KCNQ1 inh. KCNQ1/KCNE1 cells, FluxOR thallium flux fluorescence. inhibition, % at 10 µM. 77% of 1,600 active;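 active = mean percent inhibition of duplicate wells above the buffer-only control mean plus 3 SD of those controls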;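 also: 0% = buffer only wells and 100% = XE-991 inhibitor control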
# Active calls of the source: *; i = inactive; . = no result given; + = active, no number. An excerpt weighted towards active compounds, which were near 3.7% of everything screened.
SMILES,KCNQ1 inh,KCNK3 block,KCNQ1 act,KCNK9 block,Kir21 inh,hERG rescue,KCNQ1 block val,CHO Tl flux,KCNQ2 inh,KCNQ1 KCNE1 spec,others
COc1ccc(N(CCC#N)C(=O)/C(C#N)=C/c2cccs2)cc1,i,i,i,i,-0.61,-10.4,.,.,.,.,
Cc1csc2ncnc(N3CCN(C(=S)Nc4ccc(C(F)(F)F)cc4)CC3)c12,10*,i,i,i,-1.29,-6.5,112.0*,0.471,74.0%*,93.5%*,KCNQ1 ephys val=i
COc1cccc(OCc2cc(C(=O)N3CCC(c4ccncc4)CC3)no2)c1,8*,i,i,i,-0.02,-12.7,111.0*,0.481,135.0%*,98.5%*,KCNQ1 ephys val=i
COc1ccc(S(=O)(=O)N2CCCCC2)cc1NC(=O)[C@@H]1CCCN1C(=O)c1cccs1,.,i,.,.,.,.,.,.,.,.,
Cc1ccc2nc(SCC(=O)Nc3cc(C(C)(C)C)nn3-c3ccccc3)[nH]c2c1,8*,i,i,i,0.73,-10.5,95.5*,0.423,111.0%*,141.0%*,KCNQ1 ephys val=+
CC(C)(C)c1ccc(NC(=O)COc2ccc(-n3ccnc3)cc2)cc1,7*,i,i,i,-0.22,-16.7,130.0*,0.47,74.3%*,40.5%*,
O=C(c1cc(COc2cccc(C(F)(F)F)c2)on1)N1CCC(c2ccncc2)CC1,12*,i,i,i,-0.58,-14.7,127.5*,0.474,80.3%*,105.5%*,KCNQ1 ephys val=i
O=C(CCC1CCCC1)NCCS(=O)(=O)N1CCN(c2ccccc2)CC1,i,i,i,i,-0.83,-8.7,.,.,.,.,
Cc1ccc(S(=O)(=O)N2CCN(c3ncnc4scc(-c5ccc(F)cc5)c34)CC2)cc1,8*,i,i,i,-0.67,-17.8,71.5*,0.469,81.0%*,i,
Cc1ccc(NC(=O)C(OC(=O)c2ccccc2Cl)c2ccccc2)cc1Cl (stereo unspecified),i,i,i,i,-1.41,-2.9,.,.,.,.,
CCOC1=NC(=C(c2ccccc2)c2ccccc2)OC1=O,.,i,.,.,.,.,.,.,.,.,
CCc1ccc(C(c2ccc(CC)cc2)C(Cl)Cl)cc1,.,i,.,.,.,.,.,.,.,.,
COc1ccc(-c2csc3ncnc(N4CCN(S(=O)(=O)c5ccc(C(C)=O)cc5)CC4)c23)cc1,8*,i,i,i,-0.08,-11.7,67.0*,0.437,89.3%*,36.5%*,
COc1ccc(C2CCCN2C(=S)Nc2cccc(Cl)c2C)cc1OC (stereo unspecified),i,i,i,i,0.8,-13.7,.,.,.,.,
COc1ccc(S(=O)(=O)Nc2cc(C(C)C)c(O)cc2C)cc1,i,i,i,i,-1.32,-12.2,.,.,.,.,
COc1cccc(C(=O)c2c(-c3ccccc3)ncc3cc(OC)c(OC)cc23)c1,.,i,.,.,.,.,.,.,.,.,
COC(=O)c1ccc([C@H](NC(=O)c2ccco2)[C@]2(C)C[C@H]2C2CCCCC2)cc1,6*,i,i,i,-0.17,-7.0,122.5*,0.345*,106.7%*,167.5%*,
CC1CCN(CC(O)COCCC23CC4CC(CC(C4)C2)C3)CC1 (stereo unspecified),7*,i,i,i,-1.64,-8.7,72.5*,0.376*,79.0%*,76.5%*,
COc1ccc(C(=O)CSc2nnc(CNC(=O)c3ccccc3)n2C)cc1,i,i,i,i,-0.66,0.3,.,.,.,.,
O=C(NC(Cc1ccc(O)cc1)C(=O)N=Nc1c(O)[nH]c2ccccc12)c1ccccc1 (stereo unspecified),.,i,.,.,.,.,.,.,.,.,
COc1ccc(CCN2CCCC(CN(C)Cc3cc(OC)c(OC)c(OC)c3)C2)cc1 (stereo unspecified),i,i,i,i,1.17,-9.1,.,.,.,.,
O=C(CCCn1c(=O)oc2ccccc21)Nc1ccccc1,.,i,.,.,.,.,.,.,.,.,
CCc1ccc(NC(=O)CN(CC(=O)Nc2ccc(CC)cc2)CC(C)O)cc1 (stereo unspecified),i,i,i,i,1.45,-9.7,.,.,.,.,
OC1O[C@H](c2ccc3c(c2)OCO3)[C@H]2CO[C@H](c3ccc4c(c3)OCO4)[C@@H]12 (stereo partly specified),i,i,i,i,1.88,-4.9,.,.,.,.,
CC(=O)c1cccc(NC(=S)NC(=O)c2cccc(C)c2)c1,i,i,i,i,0.69,-8.3,.,.,.,.,
SMILES,KCNQ1 inh,KCNK3 block,KCNQ1 act,KCNK9 block,Kir21 inh,hERG rescue,KCNQ1 block val,CHO Tl flux,KCNQ2 inh,KCNQ1 KCNE1 spec,others
COc1ccc(OCC(=O)OCC(=O)Nc2ccc3[nH]c(=O)[nH]c3c2)cc1,.,i,.,.,.,.,.,.,.,.,
CC1(C)c2[nH]c3ccccc3c2C[C@@H]2C(=O)N(Cc3ccccc3)C(=O)N21,i,i,i,i,-0.73,-10.3,.,.,.,.,
O=C(Nc1ccc(Br)cc1)Nc1ccccc1F,7*,i,i,i,0.85,-5.0,51.5*,0.532,i,i,
CSc1ccccc1NC(=S)Nc1cccc(C(F)(F)F)c1,i,i,i,i,-0.51,-11.9,.,.,.,.,
CCCC(C(=O)NNC(=O)c1ccncc1)c1ccccc1 (stereo unspecified),.,i,.,.,.,.,.,.,.,.,
CCC1(C)Cc2ccccc2-c2nc(-c3ccccc3)oc(=O)c21 (stereo unspecified),8*,i,i,i,3.08,-13.0,92.5*,0.491,102.3%*,104.5%*,KCNQ1 ephys val=i
Cc1ccc(C(=O)NNC(=S)NCC2CCCO2)cc1[N+](=O)[O-] (stereo unspecified),i,i,i,i,1.15,-11.2,.,.,.,.,
CC(C)NC(=O)c1onc(CSc2ccc(C(C)C)cc2)c1C(=O)O,10*,i,i,i,-0.24,-17.1,88.5*,0.467,72.7%*,41.5%*,
CC(OC(=O)c1nn(C)c(=O)c2ccccc12)C(=O)NCc1ccc2c(c1)OCO2 (stereo unspecified),i,i,i,i,0.01,-16.8,.,.,.,.,
CCCN1C(=O)c2ccccc2NC1c1ccc(Br)cc1 (stereo unspecified),i,i,i,i,-0.68,-3.6,.,.,.,.,
